Active and inactive are the calls of the source. The rule behind the calls is not given here.
Tests used:
[1] = target: T1, Bombesin receptor subtype-3 (Homo sapiens) (UniProt P32247); assay: Agonistic activity at human BRS3 expressed in HEK293AEO at 10 uM cells by aequorin bioluminescence assay relative to dY peptide; format: functional, cell-based
T1 sequence (whole entry): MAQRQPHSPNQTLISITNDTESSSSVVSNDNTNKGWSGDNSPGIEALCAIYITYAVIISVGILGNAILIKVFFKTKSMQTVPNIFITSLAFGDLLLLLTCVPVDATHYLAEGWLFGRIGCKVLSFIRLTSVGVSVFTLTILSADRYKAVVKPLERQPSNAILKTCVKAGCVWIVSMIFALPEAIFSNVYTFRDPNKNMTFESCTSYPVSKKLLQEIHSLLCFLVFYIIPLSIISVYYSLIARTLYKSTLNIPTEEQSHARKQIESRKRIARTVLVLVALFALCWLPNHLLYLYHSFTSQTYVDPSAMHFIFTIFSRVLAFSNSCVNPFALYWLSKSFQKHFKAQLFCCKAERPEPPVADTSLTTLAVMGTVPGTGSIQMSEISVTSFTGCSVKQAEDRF

[2] = target: Gastrin-releasing peptide receptor (Homo sapiens, UniProt P30550); assay: Displacement of [125I]-[D-Tyr6,beta-Ala11,Phe13,Nle14]bombesin from human bombesin BB2 receptor expressed in NFAT-CHO cells after 2 hrs by liquid scintillation counting; format: cell-based
[3] = target: T2, Bombesin receptor subtype-3 (Homo sapiens, UniProt P32247); assay: Displacement of [125I]-[D-Tyr6,beta-Ala11,Phe13,Nle14]bombesin from human BRS3 expressed in NFAT-CHO cells after 2 hrs by liquid scintillation counting; format: cell-based
T2 sequence (P32247 whole entry): T1 sequence (whole entry)
Summary of the method: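 Membranes (1–4 µg protein) from NFAT-CHO cells expressing human BRS-3, incubated with 0.3 pM 125I-dY-peptide and a range of test compound concentrations in 50 mM Tris pH 7.2, 5 mM MgCl2, 0.1% BSA, 2 h at room temperature; bound/free separated by GF/c filtration with PBS washes; filter radioactivity by scintillation counting; mean of at least three runs.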

[4] = target: T3, Bombesin receptor subtype-3 (Rattus norvegicus) (UniProt Q8K418); assay: Agonistic activity at rat BRS3 expressed in HEK293AEO cells at by aequorin bioluminescence assay relative to dY peptide; format: functional, cell-based
T3 sequence (whole entry): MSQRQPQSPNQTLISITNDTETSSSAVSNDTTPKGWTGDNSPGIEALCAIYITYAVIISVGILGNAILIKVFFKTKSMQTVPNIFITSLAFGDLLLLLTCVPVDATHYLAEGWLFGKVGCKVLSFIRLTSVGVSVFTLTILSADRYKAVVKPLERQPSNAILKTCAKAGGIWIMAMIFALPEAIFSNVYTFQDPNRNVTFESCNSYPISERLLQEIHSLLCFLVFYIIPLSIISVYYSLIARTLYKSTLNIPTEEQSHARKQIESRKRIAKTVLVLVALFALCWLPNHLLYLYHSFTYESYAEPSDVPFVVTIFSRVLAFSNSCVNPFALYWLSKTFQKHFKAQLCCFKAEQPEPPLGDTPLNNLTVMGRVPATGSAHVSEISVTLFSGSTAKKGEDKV

[5] = target: T2, Bombesin receptor subtype-3; assay: Agonistic activity at human BRS3 expressed in HEK293AEO cells by aequorin bioluminescence assay; format: functional, cell-based
Neuromedin-B receptor = Neuromedin-B receptor (Homo sapiens, UniProt P28336); assay: Displacement of [125I]-[D-Tyr6,beta-Ala11,Phe13,Nle14]bombesin from human bombesin BB1 receptor expressed in NFAT-CHO cells after 2 hrs by liquid scintillation counting; format: cell-based
[6] = target: T4, Bombesin receptor subtype-3 (Mus musculus) (UniProt O54798); assay: Agonistic activity at mouse BRS3 expressed in HEK293AEO cells at 10 uM by aequorin bioluminescence assay relative to dY peptide; format: functional, cell-based
T4 sequence (whole entry): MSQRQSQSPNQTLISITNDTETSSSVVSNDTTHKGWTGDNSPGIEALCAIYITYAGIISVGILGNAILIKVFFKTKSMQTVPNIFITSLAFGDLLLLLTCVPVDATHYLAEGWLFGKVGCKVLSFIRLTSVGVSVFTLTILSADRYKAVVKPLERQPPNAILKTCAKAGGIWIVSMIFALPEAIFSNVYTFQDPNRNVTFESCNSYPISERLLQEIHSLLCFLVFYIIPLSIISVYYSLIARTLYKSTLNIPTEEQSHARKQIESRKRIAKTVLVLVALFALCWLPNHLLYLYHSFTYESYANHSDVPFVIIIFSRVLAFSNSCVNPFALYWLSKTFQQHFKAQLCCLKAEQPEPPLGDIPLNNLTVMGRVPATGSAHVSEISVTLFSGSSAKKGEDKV

[7] = target: T5, Bombesin receptor subtype-3 (Mus musculus, UniProt O54798); assay: Agonistic activity at mouse BRS3 expressed in HEK293AEO cells by aequorin bioluminescence assay; format: functional, cell-based
T5 sequence (O54798 whole entry): T4 sequence (whole entry)

[8] = target: T6, Bombesin receptor subtype-3 (Rattus norvegicus, UniProt Q8K418); assay: Agonistic activity at rat BRS3 expressed in HEK293AEO at 10 uM by aequorin bioluminescence assay; format: functional
T6 sequence (Q8K418 whole entry): T3 sequence (whole entry)

[9] = Clearance in Sprague-Dawley rat at 1 mg/kg, iv and 4 mg/kg, po; format: ADME, organism-based; settings: in vivo
Summary of the method: (§1)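 Sprague-Dawley rats given compound as solution in EtOH/PEG400/water (10:40:50), 1 mg/kg iv and 4 mg/kg po; clearance, steady-state volume of distribution, half-life, oral bioavailability and dose-normalised AUC derived.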

[10] = Volume of distribution at steady state in Sprague-Dawley rat at 1 mg/kg, iv and 4 mg/kg, po; format: ADME, organism-based; settings: in vivo, read-out: Vdss; summary of the method: as §1
Rattus norvegicus = assay: Reduction of food intake in rat at 25 ug, icv; format: functional; set-up: scale not given: the % may be the effect or the level left
Summary of the method: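 Rats dosed intracerebroventricularly with 25 µg; food intake compared with animals receiving vehicle (20% PG/water).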

[11] = Oral bioavailability in Sprague-Dawley rat at 4 mg/kg; format: ADME, organism-based; settings: in vivo; summary of the method: as §1
[12] = Half life in Sprague-Dawley rat at 1 mg/kg, iv and 4 mg/kg, po; format: ADME, organism-based; settings: in vivo; summary of the method: as §1
Mus musculus = assay: Effect on food intake in po dosed diet-induced obese mouse; format: functional, organism-based

Sequence of Neuromedin-B receptor (P28336 whole entry): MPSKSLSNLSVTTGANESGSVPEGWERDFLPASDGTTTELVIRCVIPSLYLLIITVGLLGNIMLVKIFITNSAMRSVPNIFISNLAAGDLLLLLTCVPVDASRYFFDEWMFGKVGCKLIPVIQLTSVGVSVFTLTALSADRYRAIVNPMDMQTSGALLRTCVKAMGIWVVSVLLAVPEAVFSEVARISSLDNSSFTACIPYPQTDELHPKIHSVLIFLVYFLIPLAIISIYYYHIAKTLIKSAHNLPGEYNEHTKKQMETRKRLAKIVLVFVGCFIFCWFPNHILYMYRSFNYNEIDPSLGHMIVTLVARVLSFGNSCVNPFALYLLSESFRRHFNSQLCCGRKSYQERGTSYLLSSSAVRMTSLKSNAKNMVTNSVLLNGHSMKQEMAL
Sequence of Gastrin-releasing peptide receptor (P30550 whole entry): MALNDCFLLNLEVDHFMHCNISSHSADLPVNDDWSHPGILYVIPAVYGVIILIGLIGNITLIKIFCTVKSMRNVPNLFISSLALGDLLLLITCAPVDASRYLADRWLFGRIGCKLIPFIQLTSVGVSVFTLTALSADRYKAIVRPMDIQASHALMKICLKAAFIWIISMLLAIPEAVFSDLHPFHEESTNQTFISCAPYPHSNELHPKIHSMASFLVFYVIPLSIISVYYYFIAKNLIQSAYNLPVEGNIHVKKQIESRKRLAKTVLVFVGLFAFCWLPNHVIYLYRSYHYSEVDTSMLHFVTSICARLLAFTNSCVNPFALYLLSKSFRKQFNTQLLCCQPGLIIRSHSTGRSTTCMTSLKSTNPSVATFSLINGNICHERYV

Activity [1] [%]	IC50 [2] [nM]	IC50 [3] [nM]	Activity [4] [%]	EC50 [5] [nM]	IC50 (Neuromedin-B receptor) [nM]	Activity [6] [%]	EC50 [7] [nM]	EC50 [8] [nM]	clearance [9] [mL/min/kg]	Vd [10] [L/kg]	bioavailability [11] [%]	half-life [12] [h]	Compound	Activity (Rattus norvegicus) [%]	Activity (Mus musculus)
74	> 10000	3680	101	1900	> 10000	98	238	174					CCCCc1cnc(C(CCCO)Cc2ccc(-c3ccccc3C(=O)O)cc2)[nH]1 (centres undefined)		
103				106		105	6.3		1.02	0.128	19	1.54	CC(C)(C)Cc1cnc(CCc2ccc(-c3ccccc3C(=O)O)cc2)[nH]1	29	inactive
